Data on ten compounds can be found in paper PMC4234452 (Journal of Medicinal Chemistry, 2014).

One data set addresses T1, human TG1 (Homo sapiens, UniProt P22735).
T1 sequence (P22735 63-817): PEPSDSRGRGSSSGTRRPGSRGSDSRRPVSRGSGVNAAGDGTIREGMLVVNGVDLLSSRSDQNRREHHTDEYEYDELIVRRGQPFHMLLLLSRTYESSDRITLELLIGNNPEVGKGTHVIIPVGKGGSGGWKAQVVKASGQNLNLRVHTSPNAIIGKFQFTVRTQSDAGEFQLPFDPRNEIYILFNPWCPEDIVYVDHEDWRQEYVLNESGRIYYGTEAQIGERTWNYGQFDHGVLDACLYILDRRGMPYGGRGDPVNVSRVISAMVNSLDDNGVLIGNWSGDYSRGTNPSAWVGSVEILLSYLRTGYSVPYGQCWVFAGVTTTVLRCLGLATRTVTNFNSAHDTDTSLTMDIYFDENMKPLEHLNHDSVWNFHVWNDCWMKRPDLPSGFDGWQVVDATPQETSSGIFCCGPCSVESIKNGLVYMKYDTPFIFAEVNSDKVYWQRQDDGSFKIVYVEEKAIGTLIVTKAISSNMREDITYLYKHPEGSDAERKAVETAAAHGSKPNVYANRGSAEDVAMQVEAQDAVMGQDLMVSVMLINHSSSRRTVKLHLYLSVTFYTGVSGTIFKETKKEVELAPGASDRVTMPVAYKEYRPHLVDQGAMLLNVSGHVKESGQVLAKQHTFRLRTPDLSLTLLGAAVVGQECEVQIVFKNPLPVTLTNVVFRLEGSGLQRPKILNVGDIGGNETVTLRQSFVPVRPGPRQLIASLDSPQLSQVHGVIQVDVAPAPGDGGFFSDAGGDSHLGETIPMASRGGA
Kind of data set: GDH-coupled transglutaminase assay, TG1. In kind it is biochemical.

The target in a further data set is T2, human TG2 (Homo sapiens, UniProt P21980, V224G).
T2 sequence (P21980 1-687 V224G): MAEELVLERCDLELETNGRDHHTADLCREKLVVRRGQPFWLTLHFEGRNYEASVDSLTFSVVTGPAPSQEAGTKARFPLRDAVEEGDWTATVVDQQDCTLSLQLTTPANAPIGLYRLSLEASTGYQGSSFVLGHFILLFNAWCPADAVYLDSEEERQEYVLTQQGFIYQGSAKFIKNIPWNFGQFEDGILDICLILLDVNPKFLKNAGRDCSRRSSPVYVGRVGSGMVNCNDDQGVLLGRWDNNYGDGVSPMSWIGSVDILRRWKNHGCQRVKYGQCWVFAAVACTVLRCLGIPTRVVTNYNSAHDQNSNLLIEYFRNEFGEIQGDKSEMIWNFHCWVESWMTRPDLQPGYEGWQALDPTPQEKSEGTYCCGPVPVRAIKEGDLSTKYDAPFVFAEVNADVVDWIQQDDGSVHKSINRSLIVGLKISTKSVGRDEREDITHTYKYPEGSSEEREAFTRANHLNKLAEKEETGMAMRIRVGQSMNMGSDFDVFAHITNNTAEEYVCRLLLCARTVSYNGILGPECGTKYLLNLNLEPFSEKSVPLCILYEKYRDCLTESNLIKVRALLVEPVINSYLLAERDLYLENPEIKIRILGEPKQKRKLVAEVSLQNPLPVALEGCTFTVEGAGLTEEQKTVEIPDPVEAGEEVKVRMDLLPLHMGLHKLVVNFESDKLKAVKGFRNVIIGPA
Put plainly: GDH-coupled transglutaminase assay, TG2. In kind it is biochemical.

The target in data set [1] is T3, Human Transglutaminase 3 (TG3) (Homo sapiens, UniProt Q08188).
T3 sequence (Q08188 2-467 limits assumed): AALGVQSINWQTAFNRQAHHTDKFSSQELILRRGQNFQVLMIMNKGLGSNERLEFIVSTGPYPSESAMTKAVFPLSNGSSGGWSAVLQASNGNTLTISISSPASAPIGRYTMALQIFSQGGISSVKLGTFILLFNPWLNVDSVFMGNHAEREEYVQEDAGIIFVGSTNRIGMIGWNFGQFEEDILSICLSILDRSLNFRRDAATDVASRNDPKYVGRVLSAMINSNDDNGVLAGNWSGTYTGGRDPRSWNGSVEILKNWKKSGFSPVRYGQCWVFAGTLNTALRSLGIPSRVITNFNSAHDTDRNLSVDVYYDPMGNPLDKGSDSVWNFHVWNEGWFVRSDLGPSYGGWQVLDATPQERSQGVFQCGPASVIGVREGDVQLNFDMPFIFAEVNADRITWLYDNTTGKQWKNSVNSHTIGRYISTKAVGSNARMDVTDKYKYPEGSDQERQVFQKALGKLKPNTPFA
T3 sequence (Q08188 468-693 partner limits assumed): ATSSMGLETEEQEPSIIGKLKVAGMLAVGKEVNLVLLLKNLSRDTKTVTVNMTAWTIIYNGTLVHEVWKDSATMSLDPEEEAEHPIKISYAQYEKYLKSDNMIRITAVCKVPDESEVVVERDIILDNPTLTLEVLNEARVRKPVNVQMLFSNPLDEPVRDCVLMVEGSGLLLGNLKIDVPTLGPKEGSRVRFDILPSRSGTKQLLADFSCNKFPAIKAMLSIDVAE
Kind of data set: GDH-coupled transglutaminase assay, TG3. In kind it is biochemical. Particulars: irreversible inhibition model, substrate ZQS.

The target of a further data set is T4, murine TG2 (mTG2) (Mus musculus, UniProt P21981).
T4 sequence (P21981 1-686): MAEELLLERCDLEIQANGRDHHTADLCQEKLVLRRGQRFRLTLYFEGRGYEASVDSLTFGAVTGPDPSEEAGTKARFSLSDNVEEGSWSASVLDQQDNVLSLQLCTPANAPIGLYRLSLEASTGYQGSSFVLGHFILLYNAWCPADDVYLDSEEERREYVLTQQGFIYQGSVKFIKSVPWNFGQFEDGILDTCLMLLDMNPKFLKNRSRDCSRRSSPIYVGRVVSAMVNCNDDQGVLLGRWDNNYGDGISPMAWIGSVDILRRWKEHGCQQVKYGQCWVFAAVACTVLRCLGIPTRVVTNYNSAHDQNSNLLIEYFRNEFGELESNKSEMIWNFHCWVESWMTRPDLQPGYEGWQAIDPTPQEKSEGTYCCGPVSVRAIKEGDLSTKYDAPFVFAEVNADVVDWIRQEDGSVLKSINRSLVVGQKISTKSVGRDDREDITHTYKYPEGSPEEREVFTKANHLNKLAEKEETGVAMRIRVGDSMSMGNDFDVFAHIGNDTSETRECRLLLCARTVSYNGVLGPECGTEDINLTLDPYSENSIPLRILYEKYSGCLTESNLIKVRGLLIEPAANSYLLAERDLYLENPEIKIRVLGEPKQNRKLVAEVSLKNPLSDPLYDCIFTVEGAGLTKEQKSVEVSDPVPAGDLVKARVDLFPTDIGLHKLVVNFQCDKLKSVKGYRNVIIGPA
Put plainly: GDH-coupled transglutaminase assay, murine TG2. In kind it is biochemical. Particulars: irreversible inhibition model, substrate ZQG.

Data set [2] can be described thus: Plasma concentrations after pooled oral dosing to mice. In kind it is in vivo. Conditions: 50 mg/kg. The method in brief: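 Test compounds given as mixtures by oral gavage (10 μL/g) at 50 mg/kg of each constituent to cohorts of five male CD-1 mice, 6−8 weeks old, fasted about 6 h. Blood was drawn into lithium-heparin tubes from the saphenous vein at 5 and 20 min, and by cardiac puncture at 60 min after CO2 euthanasia. Each compound's plasma concentration was quantified and plotted against time.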

For another data set, the system named is TG2. Conditions: murine model of hypoxia-induced pulmonary hypertension ref 22; cited from earlier work.
The conditions of data set [3]: twice-daily, intraperitoneal, 50 mg/kg, several weeks ref 22; cited from earlier work.

`O=C(NC[C@@H]1CC(Br)=NO1)[C@@H]1CCCN1C(=O)OCc1cnc2ccccc2c1` [Compound 1, (S)-Quinolin-3-ylmethyl 2-((((S)-3-Bromo-4,5-dihydroisoxazol-5-yl)methyl)carbamoyl)pyrrolidine-1-carboxylate]: the “kinh/Ki TG1” value at human TG1 (irreversible inhibition model, substrate ZQS, listed as ERW1041E) was determined as 217 M⁻¹ s⁻¹. For the same compound, on human TG2 (irreversible inhibition model, substrate ZQG, listed as ERW1041E), the “kinh/Ki TG2” value is 283 M⁻¹ s⁻¹. Further, the “decrease in potency from ERW1069 to ERW1041E” value on human TG2 (relative to ERW1069) is reported as 3–4 fold. For the same compound, the “kinh/Ki TG3” value in data set [1] was under 16.7 M⁻¹ s⁻¹. Further, at murine TG2 (mTG2), the “kinh/Ki mTG2” value is 138 M⁻¹ s⁻¹. In addition, the “peak plasma concentration after oral dosing” value in data set [2] fell in the range of 2 to 3 µg/mL. For the same compound, the inhibitory half-life entry in the data set on TG2 is “about 12 h”. Moreover, the tolerability result in data set [3] is recorded as “well tolerated”.

For the compound `O=C(NC[C@@H]1CC(Br)=NO1)[C@@H]1C[C@H](F)CN1C(=O)OCc1cnc2ccccc2c1` [Compound 4b, (2S,4S)-Quinolin-3-ylmethyl 2-((((S)-3-Bromo-4,5-dihydroisoxazol-5-yl)methyl)carbamoyl)-4-fluoropyrrolidine-1-carboxylate], in data set [1], the “kinh/Ki TG3” value is under 16.7 M⁻¹ s⁻¹. Also, on murine TG2 (mTG2), the “kinh/Ki mTG2” value came to 117 M⁻¹ s⁻¹.

`O=C(NC[C@@H]1CC(Br)=NO1)[C@@H]1C[C@@H](O)CN1C(=O)OCc1cnc2ccccc2c1` [Compound 4e, (2S,4R)-Quinolin-3-ylmethyl 2-((((S)-3-Bromo-4,5-dihydroisoxazol-5-yl)methyl)carbamoyl)-4-hydroxypyrrolidine-1-carboxylate]: the “kinh/Ki TG3” value in data set [1] is under 16.7 M⁻¹ s⁻¹. Also, on murine TG2 (mTG2), the “kinh/Ki mTG2” value stood at 185 M⁻¹ s⁻¹.

For `O=C(NC[C@@H]1CC(Br)=NO1)[C@@H]1C[C@@H](c2ccccc2)CN1C(=O)OCc1cnc2ccccc2c1` [Compound 7a, (2S,4S)-Quinolin-3-ylmethyl 2-((((S)-3-Bromo-4,5-dihydroisoxazol-5-yl)methyl)carbamoyl)-4-phenylpyrrolidine-1-carboxylate], the “kinh/Ki TG3” value in data set [1] was under 16.7 M⁻¹ s⁻¹. For the same compound, the “kinh/Ki mTG2” value on murine TG2 (mTG2) was 423 M⁻¹ s⁻¹. The “plasma levels, fold lower than that of 4b” value in data set [2] is 3–4 fold.

For the compound `O=C(NC[C@@H]1CC(Br)=NO1)[C@@H]1C[C@@H](c2ccc(O)cc2)CN1C(=O)OCc1cnc2ccccc2c1` [Compound 7e, (2S,4S)-Quinolin-3-ylmethyl 2-((((S)-3-Bromo-4,5-dihydroisoxazol-5-yl)methyl)carbamoyl)-4-(4-hydroxyphenyl)pyrrolidine-1-carboxylate], the “kinh/Ki TG3” value in data set [1] is under 16.7 M⁻¹ s⁻¹. Further, the “kinh/Ki mTG2” value on murine TG2 (mTG2) was 645 M⁻¹ s⁻¹. In data set [2], the “plasma levels, fold lower than that of 4b” value is 3–4 fold.

For the compound `O=C(N[C@@H]1C[C@@H](C(=O)NC[C@@H]2CC(Br)=NO2)N(C(=O)OCc2cnc3ccccc3c2)C1)c1ccc(O)cc1` [Compound 9d, (2S,4R)-Quinolin-3-ylmethyl 2-((((S)-3-Bromo-4,5-dihydroisoxazol-5-yl)methyl)carbamoyl)-4-(4-hydroxybenzamido)pyrrolidine-1-carboxylate], in data set [1], the “kinh/Ki TG3” value was under 16.7 M⁻¹ s⁻¹. Also, at murine TG2 (mTG2), the “kinh/Ki mTG2” value worked out at 157 M⁻¹ s⁻¹. The “oral bioavailability / systemic availability (in words)” value in data set [2] is given as “much less bioavailable”.

In the case of `O=C(N[C@@H]1C[C@@H](C(=O)NC[C@@H]2CC(Br)=NO2)N(C(=O)OCc2cnc3ccccc3c2)C1)c1cccnc1` [Compound 9e, (2S,4R)-Quinolin-3-ylmethyl 2-((((S)-3-Bromo-4,5-dihydroisoxazol-5-yl)methyl)carbamoyl)-4-(nicotinamido)pyrrolidine-1-carboxylate], in data set [1], the “kinh/Ki TG3” value is under 16.7 M⁻¹ s⁻¹. In addition, the “kinh/Ki mTG2” value on murine TG2 (mTG2) amounted to 177 M⁻¹ s⁻¹. The “oral bioavailability / systemic availability (in words)” value in data set [2] is recorded as “much less bioavailable”.

Take `C#CCOC(=O)N1CCC[C@H]1C(=O)NC[C@@H]1CC(Br)=NO1` [Compound 10b, (S)-Prop-2-yn-1-yl 2-((((S)-3-Bromo-4,5-dihydroisoxazol-5-yl)methyl)carbamoyl)pyrrolidine-1-carboxylate]: on human TG2 (from kinh/Ki), the “selectivity for TG2 over TG1” value is 3 fold.

Consider `O=C(NC[C@@H]1CC(Br)=NO1)[C@@H]1CCCN1C(=O)OCc1cnc2ccccc2n1` [Compound 10l, (S)-Quinoxalin-2-ylmethyl 2-((((S)-3-Bromo-4,5-dihydroisoxazol-5-yl)methyl)carbamoyl)pyrrolidine-1-carboxylate], for which the “selectivity for TG1 (over TG2)” value on human TG1 (from kinh/Ki) is given as 10 fold.

In the case of “(2S,4R)-Quinolin-3-ylmethyl 4-(Benzyloxy)-2-((((S)-3-bromo-4,5-dihydroisoxazol-5-yl)methyl)carbamoyl)pyrrolidine-1-carboxylate [Compound 5c]”, the “kinh/Ki TG3” value in data set [1] was under 16.7 M⁻¹ s⁻¹. For the same compound, the “kinh/Ki mTG2” value on murine TG2 (mTG2) was found to be 258 M⁻¹ s⁻¹.
